{
  "source": "ChEMBL document CHEMBL4190330",
  "about": "“Discovery of Potent and Selective A2A Antagonists with Efficacy in Animal Models of Parkinson's Disease and Depression” (ACS Med Chem Lett, 2017)",
  "key": {"[1]": {"experiment": "Metabolic stability in human liver microsomes assessed as metabolic rate", "assay_type": "ADME, microsome", "how_it_was_run": "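Liver microsomes (mouse, rat, dog, human) at 0.125 mg/mL protein; metabolic rate expressed as nmol/min/mg.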"}, "Adenosine receptor A2a": {"molecular_target": "Adenosine receptor A2a (Homo sapiens, UniProt P29274)", "sequence (P29274 whole entry)": "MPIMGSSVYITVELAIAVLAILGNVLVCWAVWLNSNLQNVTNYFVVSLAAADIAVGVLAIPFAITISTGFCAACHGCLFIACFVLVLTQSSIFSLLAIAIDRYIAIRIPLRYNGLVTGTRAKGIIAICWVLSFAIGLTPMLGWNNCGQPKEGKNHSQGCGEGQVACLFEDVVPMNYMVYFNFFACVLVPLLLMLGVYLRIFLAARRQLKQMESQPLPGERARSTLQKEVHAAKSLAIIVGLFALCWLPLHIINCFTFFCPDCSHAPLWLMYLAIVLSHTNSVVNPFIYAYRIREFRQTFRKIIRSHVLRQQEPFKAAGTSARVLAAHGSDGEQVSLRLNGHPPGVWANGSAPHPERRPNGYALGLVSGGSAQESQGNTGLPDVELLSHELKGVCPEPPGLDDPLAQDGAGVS", "experiment": "Antagonist activity at human A2A receptor expressed in HEK293 cell membranes assessed as reduction in CGS-21680-induced cAMP level pretreated for 15 mins followed by CGS-21680 addition measured after 30 mins by HTRF assay", "assay_type": "functional, cell-based", "how_it_was_run": "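HTRF-based cAMP functional assay; each compound tested at 12 concentrations, every point in triplicate; Ki given as mean of two independent experiments (n=2).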"}, "[2]": {"experiment": "Protein binding in human plasma", "assay_type": "ADME, cell-free", "conditions": "read-out: PPB (converted)"}, "Rattus norvegicus": {"system": "Rattus norvegicus", "experiment": "Toxicity in 6-OHDA-lesioned Wistar rat model of parkinson's disease assessed as induction of dyskinesia at 0.3 to 3 mg/kg, po administered twice daily for 21 days", "assay_type": "organism-based", "conditions": "in vivo, 504 h", "how_it_was_run": "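6-OHDA-lesioned rats given oral test compound (0.3-3 mg/kg) with L-DOPA, repeated daily; abnormal involuntary movements scored; mean ± SEM, n=6-7.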"}, "Homo sapiens": {"species_on_record": "Homo sapiens", "experiment": "Selectivity ratio of Ki for displacement of [3H]-HEMADO from human A3 receptor expressed in HEK293 cell membranes to Ki for displacement of [3H]ZM241385 from human A2A receptor expressed in HEK293 cell membranes", "how_it_was_run": "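Radioligand binding used membranes from HEK-293 cells overexpressing each human adenosine receptor isoform. Points were run in triplicate, and 8-concentration IC50 curves were plotted to give Ki. The selectivity value is the Ki at the off-target isoform divided by the Ki at hA2A.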"}, "Cytochrome P450 2C19": {"molecular_target": "Cytochrome P450 2C19 (Homo sapiens, UniProt P33261)", "sequence (P33261 whole entry)": "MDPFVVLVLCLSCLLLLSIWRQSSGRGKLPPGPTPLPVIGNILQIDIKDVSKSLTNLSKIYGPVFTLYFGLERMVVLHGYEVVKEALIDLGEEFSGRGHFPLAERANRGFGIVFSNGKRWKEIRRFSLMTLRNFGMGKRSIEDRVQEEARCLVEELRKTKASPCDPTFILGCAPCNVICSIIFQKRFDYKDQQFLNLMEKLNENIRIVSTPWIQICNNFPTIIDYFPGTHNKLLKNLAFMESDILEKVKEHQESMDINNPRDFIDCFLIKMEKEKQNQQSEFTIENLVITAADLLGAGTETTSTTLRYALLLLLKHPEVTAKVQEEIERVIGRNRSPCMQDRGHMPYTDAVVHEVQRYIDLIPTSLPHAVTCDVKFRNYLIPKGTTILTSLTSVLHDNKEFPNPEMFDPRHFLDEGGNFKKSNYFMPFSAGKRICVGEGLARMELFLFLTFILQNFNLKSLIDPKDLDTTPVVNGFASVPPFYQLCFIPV", "experiment": "Inhibition of CYP2C19 (unknown origin)", "assay_type": "ADME"}},
  "note": "pIC50, pKi: −log10 of the molar value.",
  "data": [
    {"molecule": "COCCOc1ccc(N2CCN(CCn3c(=O)n(C)c4c3nc(N)n3nc(-c5nccs5)nc43)CC2)cc1F", "values": [
      {"measurement": "Drug metabolism", "setting": "[1]", "value": 0.14, "unit": "nmol/min/mg"},
      {"measurement": "pKi", "setting": "Adenosine receptor A2a", "value": 9.40},
      {"measurement": "fraction unbound", "setting": "[2]", "value": 0.15},
      {"measurement": "Activity", "setting": "Rattus norvegicus", "value": "Non-Toxic"},
      {"measurement": "Ratio Ki", "setting": "Homo sapiens", "value": "> 3000"},
      {"measurement": "pIC50", "setting": "Cytochrome P450 2C19", "value": "< 5.00"}
    ]}
  ]
}
